For one data set, the system named is Staphylococcus aureus. Briefly: Antibacterial activity against Staphylococcus aureus […] after 18 to 24 hrs by micro-dilution method. It is filed as functional. For orientation: Broth dilution looks for growth in wells or tubes with falling amounts of substance.
The subject of another data set is Enterococcus faecalis. Briefly: Antibacterial activity against Enterococcus faecalis ATCC 29212 after 18 to 24 hrs by micro-dilution assay. It is filed as functional.
The test system of a further data set is Escherichia coli. The data set is described as follows: Antibacterial activity against Escherichia coli ATCC 35218 after 18 to 24 hrs by micro-dilution method. Type of data set: functional.
The next data set concerns Pseudomonas aeruginosa. The data set is described as follows: Antibacterial activity against Pseudomonas aeruginosa […] after 18 to 24 hrs by micro-dilution method. It is filed as functional.
The next data set concerns Shigella boydii. Briefly: Antibacterial activity against Shigella boydii clinical isolate after 18 to 24 hrs by micro-dilution method. Type of data set: functional.
For another data set, the system named is Klebsiella pneumoniae. The data set is described as follows: Antibacterial activity against Klebsiella pneumoniae ATCC 27736 after 18 to 24 hrs by micro-dilution method. Type of data set: functional.
In data set [1] the test system is Candida albicans. The data set is described as follows: Antifungal activity against Candida albicans ATCC 90028 after 18 to 24 hrs by micro-dilution method. Type of data set: functional. The method, boiled down: (§1)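 Microdilution MIC run as the antibacterial protocol but on Sabouraud dextrose […] pH 7.3±0.2; compounds 100 to 0.78 μg/mL in twofold steps; saline-prepared inocula 1-2 × 10⁷ cfu/mL, 0.01 mL added; 37 °C aerobic, 18-24 h; MIC read as lowest concentration without visible growth or turbidity; fluconazole reference.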

Data set [2] has as its system Candida albicans. Briefly: Antifungal activity against Candida albicans clinical isolate after 18 to 24 hrs by micro-dilution method. Type of data set: functional. The method, boiled down:
as §1

For another data set, the system named is Candida tropicalis. Briefly: Antifungal activity against Candida tropicalis ATCC 750 after 18 to 24 hrs by micro-dilution method. It is filed as functional. The gist of the method:
as §1

The subject of another data set is Candida parapsilosis. Briefly: Antifungal activity against Candida parapsilosis ATCC 22019 after 18 to 24 hrs by micro-dilution method. Type of data set: functional. As to conditions: Lodderomyces parapsilosis. The method, boiled down:
as §1

Another data set has as its system Cryptococcus neoformans. The data set is described as follows: Antifungal activity against Cryptococcus neoformans clinical isolate after 18 to 24 hrs by micro-dilution method. It is filed as functional. The method, boiled down: as §1
Another data set relates to Arthrodermataceae. The data set is described as follows: Antifungal activity against Dermatophyte clinical isolate after 18 to 24 hrs by micro-dilution method. It is filed as functional. The gist of the method:
as §1

A further data set concerns Aspergillus niger. The data set is described as follows: Antifungal activity against Aspergillus niger clinical isolate after 18 to 24 hrs by micro-dilution method. It is filed as functional. The gist of the method:
as §1

The next data set has as its system Aspergillus fumigatus. The data set is described as follows: Antifungal activity against Aspergillus fumigatus clinical isolate after 18 to 24 hrs by micro-dilution method. Type of data set: functional. The method, boiled down:
as §1

Another data set concerns Plasmodium falciparum. Briefly: Antimalarial activity against erythrocytic stage of chloroquine sensitive Plasmodium falciparum 3D7 assessed as inhibition of parasitemia after 48 hrs by Giemsa staining based microscopic analysis. Conditions: 3D7, 48 h. Type of data set: functional, organism-based. The method, boiled down:
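Asynchronous culture on human O⁺ erythrocytes, 1-1.5% parasitemia, 4% hematocrit, RPMI-1640 with HEPES, NaHCO₃, glutamine, gentamycin, Albumax II; drug 0.10-100 μg/mL, 48 h, 37 °C, medium changed at 24 h; triplicate wells; Giemsa thin smears, about 4,000 erythrocytes counted at 1,000X; % parasitemia inhibition versus control gives IC50.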

Data set [3] can be described thus: Cytotoxicity against human HuH7 cells after 72 hrs by MTT assay. Type of data set: cell-based, Huh-7. The gist of the method:
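Huh-7 cells, 4 × 10³/well in DMEM with 10% FBS and penicillin-streptomycin-glutamine; eight 2-fold dilutions 100-0.78 μg/mL, 72 h; MTT added 2-4 h, then isopropanol/Triton X-100/HCl solubilization 2 h dark, RT; absorbance 570 nm; CC50 as mean of at least two experiments in duplicate.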

By MIC is commonly meant the lowest concentration found to suppress growth. Broadly, the IC50 is the concentration needed to halve the response being measured. The CC50 is the concentration giving 50% cytotoxicity. High values mean lower toxicity to the cells, low ones greater toxicity to the cells.

Each structure is given as a SMILES string. Converted amounts (≈) assume the structure as drawn.

Turning to `COc1cc(O)c(C(=O)/C=C/c2ccc(OCc3cn(-c4ccc(F)cc4F)nn3)c(OC)c2)c(OC)c1`, the minimal inhibitory concentration (MIC) with Staphylococcus aureus came out at 12.5 µg/mL (≈ 23.9 µM); against Enterococcus faecalis, 12.5 µg/mL (≈ 23.9 µM); against Escherichia coli, 6.25 µg/mL (≈ 11.9 µM); against Pseudomonas aeruginosa, 12.5 µg/mL (≈ 23.9 µM); in the data set on Shigella boydii it was 6.25 µg/mL (≈ 11.9 µM); in the data set on Klebsiella pneumoniae, 12.5 µg/mL (≈ 23.9 µM). Also, the MIC in the data set on Candida albicans [1] was over 100 µg/mL; against Candida albicans [2], 50 µg/mL (≈ 95.5 µM); against Candida tropicalis, over 100 µg/mL; in the data set on Candida parapsilosis it was 25 µg/mL (≈ 47.8 µM); in the data set on Cryptococcus neoformans, 50 µg/mL (≈ 95.5 µM); in the data set with Arthrodermataceae, over 100 µg/mL. For the same compound, the minimum inhibitory concentration (MIC) in the data set on Aspergillus niger and with Aspergillus fumigatus was over 100 µg/mL throughout. In the data set with Plasmodium falciparum, the half-maximal inhibitory concentration (IC50) stood at 3.58 µg/mL (≈ 6.84 µM). The same compound had a CC50 at 72 h in [3] of over 100 µg/mL.

Consider `COc1cc(O)c(C(=O)/C=C/c2ccc(OC)c(OCc3cn(-c4ccccc4Cl)nn3)c2)c(OC)c1`, for which the minimum inhibitory concentration (MIC) was 25 µg/mL (≈ 47.9 µM) in the data set on Staphylococcus aureus; 25 µg/mL (≈ 47.9 µM) in the data set on Enterococcus faecalis; 50 µg/mL (≈ 95.8 µM) in the data set with Escherichia coli; 100 µg/mL (≈ 192 µM) in the data set with Pseudomonas aeruginosa; 12.5 µg/mL (≈ 23.9 µM) in the data set with Shigella boydii; over 100 µg/mL against Klebsiella pneumoniae. Moreover, the MIC was found to be 6.25 µg/mL (≈ 12 µM) against Candida albicans [1]; 12.5 µg/mL (≈ 23.9 µM) against Candida albicans [2]; 6.25 µg/mL (≈ 12 µM) against Candida tropicalis; 12.5 µg/mL (≈ 23.9 µM) in the data set with Candida parapsilosis; 12.5 µg/mL (≈ 23.9 µM) in the data set with Cryptococcus neoformans; 12.5 µg/mL (≈ 23.9 µM) in the data set with Arthrodermataceae. Besides, the minimum inhibitory concentration (MIC) in the data set on Aspergillus niger and with Aspergillus fumigatus was 12.5 µg/mL (≈ 23.9 µM) throughout. Moreover, in the data set on Plasmodium falciparum, the IC50 was found to be 8.03 µg/mL (≈ 15.4 µM). In data set [3], the CC50 at 72 h was over 100 µg/mL.

Turning to `COc1cc(OC)c2c(=O)cc(-c3ccc(OCc4cn(-c5ccc(F)c(Cl)c5)nn4)c(OC)c3)oc2c1`, the minimal inhibitory concentration (MIC) in the data set on Staphylococcus aureus, in the data set on Enterococcus faecalis, with Escherichia coli, in the data set with Pseudomonas aeruginosa, against Shigella boydii and with Klebsiella pneumoniae was over 100 µg/mL throughout. The minimum inhibitory concentration (MIC) against Candida albicans [1] was 12.5 µg/mL (≈ 23.2 µM); against Candida albicans [2] it was 12.5 µg/mL (≈ 23.2 µM); with Candida tropicalis, 12.5 µg/mL (≈ 23.2 µM); against Candida parapsilosis, 12.5 µg/mL (≈ 23.2 µM); against Cryptococcus neoformans, 6.25 µg/mL (≈ 11.6 µM); in the data set on Arthrodermataceae, 12.5 µg/mL (≈ 23.2 µM). For the same compound, the MIC in the data set on Aspergillus niger and in the data set with Aspergillus fumigatus was 50 µg/mL (≈ 92.9 µM) throughout. In addition, the concentration for half-maximal inhibition (IC50) with Plasmodium falciparum was found to be 4.48 µg/mL (≈ 8.33 µM). In data set [3], this compound displayed a CC50 at 72 h of over 100 µg/mL.

For the compound `COc1cc(O)c(C(=O)/C=C/c2ccc(OCc3cn(-c4ccc(F)c(Cl)c4)nn3)c(OCc3cn(-c4ccc(F)c(Cl)c4)nn3)c2)c(OC)c1`, the minimal inhibitory concentration (MIC) in the data set on Staphylococcus aureus was over 100 µg/mL; in the data set on Enterococcus faecalis it was 100 µg/mL (≈ 136 µM); against Escherichia coli, over 100 µg/mL; against Pseudomonas aeruginosa, over 100 µg/mL; against Shigella boydii, 100 µg/mL (≈ 136 µM); in the data set on Klebsiella pneumoniae it was over 100 µg/mL. For the same compound, the MIC in the data set with Candida albicans [1], in the data set with Candida albicans [2], against Candida tropicalis, in the data set with Candida parapsilosis, against Cryptococcus neoformans and against Arthrodermataceae was over 100 µg/mL throughout. Further, the MIC against Aspergillus niger and with Aspergillus fumigatus was over 100 µg/mL in each case. The IC50 with Plasmodium falciparum is 10.9 µg/mL (≈ 14.8 µM). The compound further yielded a CC50 at 72 h in data set [3] of over 100 µg/mL.

As to `COc1cc(O)c(C(=O)/C=C/c2ccc(OC)c(OCc3cn(-c4ccc(F)cc4Cl)nn3)c2)c(OC)c1`, the MIC with Staphylococcus aureus is 100 µg/mL (≈ 185 µM); against Enterococcus faecalis, over 100 µg/mL; against Escherichia coli, over 100 µg/mL; in the data set with Pseudomonas aeruginosa, over 100 µg/mL; against Shigella boydii, over 100 µg/mL; in the data set with Klebsiella pneumoniae, over 100 µg/mL. For the same compound, the minimal inhibitory concentration (MIC) in the data set with Candida albicans [1], against Candida albicans [2], in the data set with Candida tropicalis, with Candida parapsilosis, against Cryptococcus neoformans and in the data set with Arthrodermataceae was over 100 µg/mL throughout. Further, the MIC against Aspergillus niger and with Aspergillus fumigatus was over 100 µg/mL each time. For the same compound, the 50% inhibitory concentration (IC50) in the data set on Plasmodium falciparum was determined as 4.92 µg/mL (≈ 9.11 µM). Further, the CC50 at 72 h in data set [3] is over 100 µg/mL.

On to `COc1cc(O)c(C(=O)/C=C/c2ccc(OCc3cn(-c4ccc(F)c(Cl)c4)nn3)c(OC)c2)c(OC)c1`, for which the MIC was over 100 µg/mL against Staphylococcus aureus; 50 µg/mL (≈ 92.6 µM) against Enterococcus faecalis; 50 µg/mL (≈ 92.6 µM) with Escherichia coli; 100 µg/mL (≈ 185 µM) against Pseudomonas aeruginosa; 25 µg/mL (≈ 46.3 µM) with Shigella boydii; over 100 µg/mL with Klebsiella pneumoniae. Also, the minimal inhibitory concentration (MIC) in the data set with Candida albicans [1], against Candida albicans [2], in the data set with Candida tropicalis, in the data set with Candida parapsilosis, in the data set on Cryptococcus neoformans and against Arthrodermataceae was over 100 µg/mL in each case. Further, the results for the MIC in the data set on Aspergillus niger and with Aspergillus fumigatus were 100 µg/mL (≈ 185 µM) and over 100 µg/mL, respectively. Also, the IC50 with Plasmodium falciparum was found to be 2.74 µg/mL (≈ 5.07 µM). Further, the half-maximal cytotoxic concentration (CC50) at 72 h in data set [3] is over 100 µg/mL.

Regarding `OC(Cn1cncn1)(Cn1cncn1)c1ccc(F)cc1F` [FLUCONAZOLE], the MIC against Candida albicans [1] amounted to 0.5 µg/mL (≈ 1.63 µM); in the data set with Candida albicans [2] it was 0.5 µg/mL (≈ 1.63 µM); against Candida tropicalis it was 0.5 µg/mL (≈ 1.63 µM); against Candida parapsilosis, 0.5 µg/mL (≈ 1.63 µM); against Cryptococcus neoformans, 2 µg/mL (≈ 6.53 µM); against Arthrodermataceae, 4 µg/mL (≈ 13.1 µM). For the same compound, the MIC against Aspergillus niger and against Aspergillus fumigatus was 2 µg/mL (≈ 6.53 µM) in each case.

These data come from ChEMBL document CHEMBL3779815, “Synthesis of newer 1,2,3-triazole linked chalcone and flavone hybrid compounds and evaluation of their antimicrobial and cytotoxic activities” (Eur J Med Chem, 2016).
